Active and inactive are the calls of the source. The rule behind the calls is not given here.
Key:
Gallus gallus [1] = species: Gallus gallus; experiment: Binding affinity to chicken skeletal muscle tropomyosin within actomyosin protein complex at 125 uM after 1 hr followed by 10 mins irradiation with UVA by chemiluminescent assay using avidin-horseradish peroxidase conjugate in presence of 1 mM of calcium chloride
In short: (§1)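 Actomyosin (3.9 µg) was incubated with photoaffinity ATP probe for 1 h in 30 mM Tris–HCl (pH 7.2), 5 mM MgCl₂ and 1 mM CaCl₂, with no EGTA. Samples were then irradiated at 360 nm, separated by 10% SDS–PAGE and blotted to PVDF. Labeled bands were detected by chemiluminescence with avidin-HRP conjugate.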

Gallus gallus [2] = species: Gallus gallus; experiment: Binding affinity to chicken skeletal muscle actomyosin at 125 uM after 1 hr followed by 10 mins irradiation with UVA by chemiluminescent method using avidin-horseradish peroxidase conjugate in presence of 1 mM of calcium chloride; in short: as §1
Gallus gallus [3] = species: Gallus gallus; experiment: Binding affinity to chicken skeletal muscle actin within actomyosin protein complex at 125 uM after 1 hr followed by 10 mins irradiation with UVA by chemiluminescent method using avidin-horseradish peroxidase conjugate in presence of 1 mM of calcium chloride; in short: as §1
Gallus gallus [4] = species: Gallus gallus; experiment: Binding affinity to chicken skeletal muscle tropomyosin within actomyosin protein complex at 125 uM after 1 hr followed by 10 mins irradiation with UVA by chemiluminescent assay using avidin-horseradish peroxidase conjugate; assay type: tissue-based; conditions: Muscle tissue
In short: (§2)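 Actomyosin (3.9 µg) was incubated for 1 h with photoaffinity ATP probe in 30 mM Tris–HCl (pH 7.2), 5 mM MgCl₂ and 1 mM EGTA, then irradiated with 360 nm light. Photoproducts were resolved on 10% SDS–PAGE, transferred to PVDF, and labeled proteins visualized by chemiluminescence using avidin-HRP conjugate.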

Gallus gallus [5] = species: Gallus gallus; experiment: Binding affinity to chicken skeletal muscle tropomyosin within actomyosin protein complex at 125 uM after 1 hr followed by 10 mins irradiation with UVA by Western blot analysis; assay type: tissue-based; conditions: Muscle tissue; in short: as §2
Gallus gallus [6] = species: Gallus gallus; experiment: Binding affinity to chicken skeletal muscle tropomyosin within actomyosin protein complex at 125 uM after 1 hr followed by 10 mins irradiation with UVA by SDS-PAGE analysis using coomassie brilliant blue staining; assay type: tissue-based; conditions: Muscle tissue
Gallus gallus [7] = species: Gallus gallus; experiment: Binding affinity to chicken skeletal muscle myosin within actomyosin protein complex at 125 uM after 1 hr followed by 10 mins irradiation with UVA by chemiluminescent method using avidin-horseradish peroxidase conjugate in presence of 1 mM of calcium chloride; in short: as §1

Activity (Gallus gallus [1]) | Activity (Gallus gallus [2]) | Activity (Gallus gallus [3]) | Activity (Gallus gallus [4]) | Activity (Gallus gallus [6]) | Activity (Gallus gallus [7]) | SMILES | Activity (Gallus gallus [5])
Active | Active | Active | Active | Active | Active | Nc1ncnc2c1ncn2[C@@H]1O[C@H](COP(=O)(O)OP(=O)(O)OP(=O)(O)NCc2ccc(C3(C(F)(F)F)N=N3)cc2)[C@@H](O)[C@H]1O | Active
 |  |  | Active | Active |  | Nc1ncnc2c1ncn2[C@@H]1O[C@H](COP(=O)(O)OP(=O)(O)OP(=O)(O)NCc2ccc(C3(C(F)(F)F)N=N3)cc2OCCOCCOCCNC(=O)CCCC[C@@H]2SC[C@@H]3NC(=O)N[C@@H]32)[C@@H](O)[C@H]1O | 

Reference: ChEMBL document CHEMBL1759925, “Rapidly photoactivatable ATP probes for specific labeling of tropomyosin within the actomyosin protein complex” (Bioorg Med Chem Lett, 2011)
